Calls of active or inactive are those of the source. The rule behind the calls is not given here. Where only a bound is given, the exact number is not on record here.

The subject of data set [1] is Plasmodium falciparum. In words: Resistance index, ratio of IC50 for asexual intraerythrocytic ring stage of chloroquine-resistant Plasmodium falciparum W2 infected in human O+ erythrocytes to IC50 for asexual intraerythrocytic ring stage of chloroquine-sensitive Plasmodium falciparum 3D7 infected in human O+ erythrocytes. The class given is functional.
In data set [2] the test system is Plasmodium falciparum. Briefly: Antiplasmodial activity against asexual intraerythrocytic ring stage of chloroquine-sensitive Plasmodium falciparum 3D7 infected in human O+ erythrocytes assessed as inhibition of parasitic proliferation after 96 hrs by SYBR Green-1 based fluorescence assay. The class given is functional, organism-based. Particulars: 3D7, 96 h.
Data set [3] relates to Plasmodium falciparum. Briefly: Antiplasmodial activity against asexual intraerythrocytic ring stage of antifolate-resistant Plasmodium falciparum HB3 infected in human O+ erythrocytes assessed as inhibition of parasitic proliferation after 96 hrs by SYBR Green-1 based fluorescence assay. It counts as functional, organism-based. Conditions: HB3, 96 h.
The nature of data set [4]: Selectivity index, ratio of GI50 for human HepG2 cells to IC50 for asexual intraerythrocytic ring stage of chloroquine-sensitive Plasmodium falciparum 3D7 infected in human O+ erythrocytes. It counts as functional.
For data set [5], the system named is HepG2. In words: (§1) Cytotoxicity against human HepG2 cells assessed as inhibition of cell growth after 48 hrs by LDH assay. The class given is cell-based. Conditions: hepg2, 48 h.
Data set [6] relates to Plasmodium falciparum. Briefly: Antiplasmodial activity against asexual intraerythrocytic ring stage of chloroquine-resistant Plasmodium falciparum W2 infected in human O+ erythrocytes assessed as inhibition of parasitic proliferation after 96 hrs by SYBR Green-1 based fluorescence assay. The class given is functional, organism-based. Particulars: W2, 96 h.
Data set [7] has as its system Plasmodium falciparum. In words: Plasmocidal activity against intraerythrocytic early trophozoitic stage of chloroquine-sensitive Plasmodium falciparum 3D7 infected in human O+ erythrocytes assessed as cessation of nuclear division at IC90 after 24 hrs by SYBR Green I-based flow cytometry. The class given is functional, organism-based. On the technique in general: A flow cytometer gives signals particle by particle.

Data set [8] deals with Plasmodium falciparum. Briefly: Plasmocidal activity against intraerythrocytic chloroquine-sensitive Plasmodium falciparum 3D7 infected in human O+ erythrocytes assessed as inhibition of parasitic proliferation at IC90 after 24 to 96 hrs by flow cytometry. It counts as functional, organism-based.
Data set [9] has as its system Plasmodium falciparum. In words: Gametocytocidal activity against Plasmodium falciparum NF54-Mal8p1.16-GFP-Luc late (4 to 5) gametocyte assessed as inhibition of parasite viability at 5 uM after 48 hrs by luciferase reporter assay. It counts as functional, organism-based. The method, boiled down: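 NF54 luciferase reporter line; gametocytogenesis induced in glucose-free medium under hypoxia without shaking, with daily medium changes. Mature stage IV/V gametocytes were used on day 10, at 2% gametocytemia and 2% hematocrit. Compound at 5 µM for 48 h, hypoxic, 37 °C, in triplicate; three biological repeats. Read-out was luciferase in lysates with luciferin substrate.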
In general terms: Reporter assays use an easily measured gene product as a stand-in for the process of interest.

Data set [10] is described as follows: as §1. The class given is cell-based. Particulars: HepG2 cells.
The test system of data set [11] is HepG2. Briefly: Cytotoxicity against human HepG2 cells assessed as cell viability at 5000XIC50 for Plasmodium falciparum 3D7 after 48 hrs by LDH assay. The class given is cell-based. Particulars: hepg2, 48 h.
Data set [12] deals with Plasmodium falciparum. In words: Antiplasmodial activity against chloroquine-resistant Plasmodium falciparum Dd2. The class given is functional, organism-based.
Data set [13] can be described thus: Inhibition of NP-40-mediated beta-hematin formation after 5 hrs by pyridine-ferrichrome method. The class given is functional.
Data set [14] deals with Plasmodium falciparum. In words: Plasmocidal activity against intraerythrocytic chloroquine-sensitive Plasmodium falciparum 3D7 infected in human O+ erythrocytes assessed as cessation of nuclear division measured as proportion of schizonts containing >2N nuclear content at IC90 after 96 hrs by SYBR Green I-based flow cytometry. It counts as functional.
The test system of data set [15] is Plasmodium falciparum. In words: Plasmocidal activity against intraerythrocytic chloroquine-sensitive Plasmodium falciparum 3D7 infected in human O+ erythrocytes assessed as irreversible inhibition of parasitic viability at 10XIC90 pulsed with compound for 12 hrs followed by drug wash-out measured after 36 hrs by SYBR Green 1 based flow cytometry. The class given is functional, organism-based. The method, boiled down: (§2)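 Cultures were washed once in RPMI 1640 and diluted 1:40. Proliferation followed at set times over 36 h by SYBR Green I DNA fluorescence.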

In data set [16] the test system is Plasmodium falciparum. Briefly: Plasmocidal activity against intraerythrocytic chloroquine-sensitive Plasmodium falciparum 3D7 infected in human O+ erythrocytes assessed as cessation of nuclear division measured as proportion of rings/trophozoites containing 1N nuclear content at IC90 after 96 hrs by SYBR Green I-based flow cytometry.
For data set [17], the system named is Plasmodium falciparum. Briefly: Plasmocidal activity against intraerythrocytic early trophozoitic stage of chloroquine-sensitive Plasmodium falciparum 3D7 infected in human O+ erythrocytes assessed as non-progressive pyknotic phenotype with apparently dying morphology at IC90 measured over 48 hrs single lifecycle by Giemsa staining based microscopy. It counts as functional, organism-based.

Data set [18] can be described thus: Inhibition of NP-40-mediated beta-hematin formation at >400 uM after 5 hrs by pyridine-ferrichrome method. The class given is functional. The method, boiled down: (§3)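 NP-40 detergent (305.5 µM), water and DMSO mixed with compound over a concentration range. Incubated 5 h at 37 °C with hematin in 1 M acetate buffer, pH 4.8, with occasional shaking. β-Hematin measured by the pyridine-ferrichrome method, absorbance at 405 nm. Three biological repeats in triplicate.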

The test system of data set [19] is Plasmodium falciparum. In words: Plasmocidal activity against intraerythrocytic chloroquine-sensitive Plasmodium falciparum 3D7 infected in human O+ erythrocytes assessed as cessation of nuclear division measured as proportion of schizonts containing 2N nuclear content at IC90 after 96 hrs by SYBR Green I-based flow cytometry. It counts as functional.
The test system of data set [20] is Plasmodium falciparum. In words: Plasmocidal activity against intraerythrocytic chloroquine-sensitive Plasmodium falciparum 3D7 infected in human O+ erythrocytes assessed as irreversible inhibition of parasitic viability at IC90 pulsed with compound for 12 hrs followed by drug wash-out measured after 36 hrs by SYBR Green 1 based flow cytometry. The class given is functional. In a few lines:
as §2

Data set [21] in a line: Inhibition of NP-40-mediated beta-hematin formation at 1 mM after 5 hrs by pyridine-ferrichrome method. The class given is functional. The method, boiled down:
as §3

In the case of `O=C(NCCCNCCCCCCNCCCNC(=O)Nc1ccccc1)Nc1ccccc1`, the “Ratio IC50” value with Plasmodium falciparum [1] is 0.3.

As usually defined, the IC50 is the midpoint of a concentration-inhibition curve. Turning to `N=C(N)NCCCNCCCNCCCNC(=N)N`, the IC50 in the data set on Plasmodium falciparum [2] was found to be 147 µM; in the data set on Plasmodium falciparum [3], 110 µM.

One may read the GI50 as the concentration giving 50% growth inhibition. Turning to `O=C(NCCCNCCCCCNCCCNC(=O)NCC(c1ccccc1)c1ccccc1)NCC(c1ccccc1)c1ccccc1`, the concentration for half-maximal inhibition (IC50) in the data set with Plasmodium falciparum [2] is 0.028 µM; in the data set on Plasmodium falciparum [6], 0.018 µM; in the data set with Plasmodium falciparum [3] it was 0.04 µM. Further, in data set [4], the “Selectivity Index” value stood at 3375. Moreover, the GI50 in the data set with HepG2 [5] came out at 94.5 µM. In addition, the outcome with Plasmodium falciparum [7] was Active. The inhibition entry with Plasmodium falciparum [8] is “Active”. Further, the “Ratio IC50” value in the data set on Plasmodium falciparum [1] turned out to be 0.64.

Turning to `S=C(NCCCNCCCCCNCCCNC(=S)NCCC(c1ccccc1)c1ccccc1)NCCC(c1ccccc1)c1ccccc1`, the values for the IC50 in the data set with Plasmodium falciparum [2], with Plasmodium falciparum [6] and in the data set with Plasmodium falciparum [3] were 0.076 µM, 0.041 µM and 0.062 µM, respectively. Moreover, the “Selectivity Index” value in [4] is recorded as 666. Moreover, in the data set on HepG2 [5], the GI50 is 50.6 µM. Also, the inhibition entry in the data set with Plasmodium falciparum [9] was “Active”. For the same molecule, the “Ratio IC50” value with Plasmodium falciparum [1] stood at 0.54.

As to `S=C(NCCCNCCCCCCNCCCNC(=S)NCc1ccccc1)NCc1ccccc1`, in data set [10], the GI50 at 48 h is > 200 µM. The “Ratio IC50” value with Plasmodium falciparum [1] is 1.9.

Take `O=C(NCCCNCCCCCNCCCNC(=O)Nc1ccccc1)Nc1ccccc1`: the IC50 is 0.246 µM with Plasmodium falciparum [2], 0.049 µM in the data set with Plasmodium falciparum [6] and 0.177 µM in the data set with Plasmodium falciparum [3]. Also, in [4], the “Selectivity Index” value is listed as >5000. In the data set on HepG2 [11], the Activity is 100%. Besides, the “Ratio IC50” value with Plasmodium falciparum [1] is reported as 0.2.

Regarding `S=C(NCCCNCCCCNCCCNC(=S)NCc1ccccc1)NCc1ccccc1`, in [10], the GI50 at 48 h is > 200 µM.

As for `O=C(NCCCNCCCCCCCNCCCNC(=O)NC(c1ccccc1)c1ccccc1)NC(c1ccccc1)c1ccccc1`, in [10], the GI50 at 48 h was > 200 µM. For the same molecule, the “Ratio IC50” value with Plasmodium falciparum [1] is 1.7.

In the case of `S=C(NCCCNCCCCCNCCCNC(=S)NC(c1ccccc1)c1ccccc1)NC(c1ccccc1)c1ccccc1`, the results for the IC50 in the data set with Plasmodium falciparum [2], with Plasmodium falciparum [6] and in the data set on Plasmodium falciparum [3] were 0.068 µM, 0.035 µM and 0.075 µM, respectively. Also, the “Selectivity Index” value in data set [4] amounted to 659. In the data set on HepG2 [5], the GI50 was found to be 44.8 µM. Moreover, the inhibition entry in the data set on Plasmodium falciparum [9] is “Active”. In addition, the “Ratio IC50” value in the data set on Plasmodium falciparum [1] is given as 0.51.

Take `C(CCCNCCCNCC1CCCCCC1)CCCNCCCNCC1CCCCCC1`: the IC50 with Plasmodium falciparum [2] worked out at 0.11 µM; with Plasmodium falciparum [12] it was 0.12 µM.

As to `N=C(N)NCCCNCCCCCCCNCCCNC(=N)N`, in the data set on Plasmodium falciparum [3], the IC50 amounted to 70.3 µM.

On to `S=C(NCCCNCCCCCNCCCNC(=S)NCC(c1ccccc1)c1ccccc1)NCC(c1ccccc1)c1ccccc1`, for which the IC50 in [13] was 16.7 µM; in the data set with Plasmodium falciparum [2] it was 0.04 µM; with Plasmodium falciparum [6], 0.047 µM; with Plasmodium falciparum [3] it was 0.056 µM. Besides, in data set [4], the “Selectivity Index” value was determined as 1305. For the same molecule, in the data set on HepG2 [5], the GI50 was 52.2 µM. The “Ratio IC50” value with Plasmodium falciparum [1] is recorded as 1.18.

`S=C(NCCCNCCCCCCNCCCNC(=S)NC(c1ccccc1)c1ccccc1)NC(c1ccccc1)c1ccccc1`: the GI50 at 48 h in data set [10] is > 200 µM. Also, the “Ratio IC50” value in the data set with Plasmodium falciparum [1] stood at 1.2.

As to `O=C(NCCCNCCCCCCCNCCCNC(=O)NCCC(c1ccccc1)c1ccccc1)NCCC(c1ccccc1)c1ccccc1`, in the data set on Plasmodium falciparum [1], the “Ratio IC50” value is listed as 1.13.

As to `O=C(NCCCNCCCCCNCCCNC(=O)NC(c1ccccc1)c1ccccc1)NC(c1ccccc1)c1ccccc1`, the IC50 with Plasmodium falciparum [2] stood at 0.047 µM; in the data set with Plasmodium falciparum [6], 0.02 µM; with Plasmodium falciparum [3], 0.065 µM. The “Selectivity Index” value in data set [4] was found to be 5113. The GI50 in the data set with HepG2 [5] was found to be 240 µM. Also, the “Ratio IC50” value in the data set on Plasmodium falciparum [1] came to 0.43.

In the case of `O=C(NCCCNCCCCCNCCCNC(=O)NCCC(c1ccccc1)c1ccccc1)NCCC(c1ccccc1)c1ccccc1`, the values for the IC50 in the data set with Plasmodium falciparum [2], in the data set with Plasmodium falciparum [6] and in the data set with Plasmodium falciparum [3] were 0.03 µM, 0.036 µM and 0.056 µM, respectively. In addition, the Activity in the data set with Plasmodium falciparum [14] stood at 2%; with Plasmodium falciparum [16] it was 88%; with Plasmodium falciparum [19] it was 10%. The inhibition result (with Plasmodium falciparum [15]; in data set [18]; in the data set on Plasmodium falciparum [8]) was “Active” in each case. For the same molecule, the “Selectivity Index” value in data set [4] was 5090. Further, the GI50 in the data set with HepG2 [5] worked out at 153 µM. In addition, the outcome in the data set with Plasmodium falciparum [17] and with Plasmodium falciparum [7] was Active. In the data set on Plasmodium falciparum [20], the “inhibition (INH)” value is on record as >40%. For the same molecule, in the data set with Plasmodium falciparum [1], the “Ratio IC50” value was 1.2.

As to `O=C(NCCCNCCCCCNCCCNC(=O)NCc1ccccc1)NCc1ccccc1`, the IC50 in the data set on Plasmodium falciparum [2] is 0.793 µM; with Plasmodium falciparum [6], 0.171 µM; in the data set on Plasmodium falciparum [3], 0.593 µM. Further, the inhibition result in data set [21] was “inactive”. Also, the “Selectivity Index” value in data set [4] is given as 2456. For the same molecule, the GI50 in the data set with HepG2 [5] amounted to 1950 µM. The “Ratio IC50” value in the data set with Plasmodium falciparum [1] is 0.22.

Regarding `N=C(N)NCCCNCCCCNCCCNC(=N)N`, the IC50 in the data set on Plasmodium falciparum [2] is 80 µM; in the data set on Plasmodium falciparum [3], 14.2 µM.

Regarding `S=C(NCCCNCCCCCNCCCNC(=S)NCc1ccccc1)NCc1ccccc1`, the IC50 in the data set with Plasmodium falciparum [2] is 0.249 µM; in the data set with Plasmodium falciparum [6], 0.042 µM; in the data set on Plasmodium falciparum [3] it was 0.178 µM. For the same molecule, the “Selectivity Index” value in data set [4] was >5000. For the same molecule, the Activity in the data set with HepG2 [11] is given as 100%. Also, the “Ratio IC50” value in the data set with Plasmodium falciparum [1] is 0.17.

`O=C(NCCCNCCCCCCCNCCCNC(=O)NCC(c1ccccc1)c1ccccc1)NCC(c1ccccc1)c1ccccc1`: in the data set with Plasmodium falciparum [1], the “Ratio IC50” value turned out to be 1.4.

(Values after ChEMBL document CHEMBL3596171, “Interrogating alkyl and arylalkylpolyamino (bis)urea and (bis)thiourea isosteres as potent antimalarial chemotypes against multiple lifecycle forms of Plasmodium falciparum parasites” (Bioorg Med Chem, 2015).)
